Data: ChEMBL document CHEMBL3751816, “Design, synthesis and evaluation of acridine derivatives as multi-target Src and MEK kinase inhibitors for anti-tumor treatment” (Bioorg Med Chem, 2016)
Activity calls are given as the source filed them. No cut-off for these calls is given here.

Columns and labels:
[1] = test system: K562; assay: Cytotoxicity against human K562 cells after 48 hrs by MTT assay; type: functional, cell-based; conditions: K562, 48 h
Procedure, shortened: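 K562 cells in DMEM with 10% FBS, 37 °C, 5% CO2. Seeded at 7×10^5 cells/mL and held 12 h. Compounds in DMSO, diluted to final 0.01–50 µM (final DMSO below 1%), triplicate per concentration, 48 h. Then MTT 4 h at 37 °C, formazan dissolved in DMSO, absorbance read at 495 nm.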

[2] = test system: HepG2; assay: Cytotoxicity against human HepG2 cells after 48 hrs by MTT assay; type: functional, cell-based; conditions: HepG2, 48 h
Procedure, shortened: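 HepG-2 cells in DMEM with 10% FBS, 37 °C, 5% CO2. Seeded at 5×10^5 cells/mL for 12 h, then medium removed. Compounds in DMSO diluted to final 0.01–50 µM (DMSO below 1%), triplicate per concentration, 48 h. MTT 4 h at 37 °C, formazan taken up in DMSO, A495 read.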

[3] = target: Proto-oncogene tyrosine-protein kinase Src (Homo sapiens) (UniProt P12931); assay: Inhibition of Src (unknown origin) at 10 uM after 15 mins by luminescence assay
Chain of Proto-oncogene tyrosine-protein kinase Src (Homo sapiens) (P12931 2-536 limits assumed): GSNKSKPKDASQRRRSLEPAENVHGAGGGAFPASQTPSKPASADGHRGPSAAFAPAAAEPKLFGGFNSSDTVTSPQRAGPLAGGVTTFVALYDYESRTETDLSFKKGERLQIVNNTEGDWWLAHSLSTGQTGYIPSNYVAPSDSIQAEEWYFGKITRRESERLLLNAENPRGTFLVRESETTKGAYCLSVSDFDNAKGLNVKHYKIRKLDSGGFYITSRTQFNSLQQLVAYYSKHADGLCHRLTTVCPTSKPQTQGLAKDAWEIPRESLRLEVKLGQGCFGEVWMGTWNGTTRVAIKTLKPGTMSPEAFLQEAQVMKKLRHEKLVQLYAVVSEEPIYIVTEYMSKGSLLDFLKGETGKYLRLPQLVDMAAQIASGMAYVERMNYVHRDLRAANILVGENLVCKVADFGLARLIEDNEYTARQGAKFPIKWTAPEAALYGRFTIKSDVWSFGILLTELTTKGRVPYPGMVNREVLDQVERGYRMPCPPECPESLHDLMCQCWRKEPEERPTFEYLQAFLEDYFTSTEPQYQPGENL
Procedure, shortened: (§1)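 Contract-run kinase assay. Enzyme, substrate, ATP and compound (10 µM, in 2.5% DMSO) mixed in pH 7.0 buffer: 50 mM HEPES/NaOH, 0.02% NaN3, 0.01% BSA, orthovanadate, 5 mM MgCl2, 1 mM DTT. Incubated 15 min at room temperature. Detection with streptavidin-XL665 plus TK antibody europium cryptate in KF/EDTA buffer. […]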

[4] = target: T1, Dual specificity mitogen-activated protein kinase kinase; MEK1/2 (Homo sapiens) (UniProt P36507+Q02750); assay: Inhibition of MEK (unknown origin) at 10 uM after 15 mins by luminescence assay; procedure, shortened: as §1
T1 sequence (P36507 whole entry, looked up): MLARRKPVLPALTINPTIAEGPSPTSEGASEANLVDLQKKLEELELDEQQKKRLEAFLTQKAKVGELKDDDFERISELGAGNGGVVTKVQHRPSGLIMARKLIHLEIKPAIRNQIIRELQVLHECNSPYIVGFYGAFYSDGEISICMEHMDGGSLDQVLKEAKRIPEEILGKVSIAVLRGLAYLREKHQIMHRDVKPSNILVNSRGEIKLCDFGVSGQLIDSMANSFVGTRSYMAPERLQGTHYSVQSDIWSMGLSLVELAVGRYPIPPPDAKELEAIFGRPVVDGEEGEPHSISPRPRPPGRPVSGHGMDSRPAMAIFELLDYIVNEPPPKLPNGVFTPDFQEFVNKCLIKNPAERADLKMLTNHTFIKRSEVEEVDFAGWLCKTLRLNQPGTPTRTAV
T1 sequence (Q02750 whole entry, looked up): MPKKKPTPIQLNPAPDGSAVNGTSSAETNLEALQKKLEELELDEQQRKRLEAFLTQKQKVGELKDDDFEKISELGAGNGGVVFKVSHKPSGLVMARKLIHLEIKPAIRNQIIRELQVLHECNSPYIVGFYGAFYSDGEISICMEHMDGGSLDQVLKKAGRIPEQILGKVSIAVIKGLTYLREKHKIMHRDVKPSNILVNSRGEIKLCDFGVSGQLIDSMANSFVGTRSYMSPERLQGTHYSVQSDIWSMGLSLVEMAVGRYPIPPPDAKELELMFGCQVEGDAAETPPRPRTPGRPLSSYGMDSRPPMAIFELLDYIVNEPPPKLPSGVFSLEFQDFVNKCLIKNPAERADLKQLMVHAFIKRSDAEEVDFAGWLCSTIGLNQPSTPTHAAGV

[5] = species on record: Homo sapiens; assay: Inhibition of PI3K (unknown origin) at 10 uM after 15 mins by luminescence assay
[6] = target: Proto-oncogene tyrosine-protein kinase Src (Homo sapiens) (UniProt P12931); assay: Inhibition of Src in human K562 cells assessed as decrease of ERK expression after 48 hrs by Western blot analysis; type: cell-based
Procedure, shortened: (§2)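 K562 cells treated at 0, 0.5, 2.5, 5 and 10 µM for 48 h at 37 °C. Lysed on ice 30 min in NP-40/HEPES pH 7.9 buffer with phosphatase and protease inhibitors, cleared at 12000 g. Bradford-normalized protein run on SDS–PAGE, transferred to PVDF, and probed for ERK and AKT.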

[7] = target: Proto-oncogene tyrosine-protein kinase Src (Homo sapiens) (UniProt P12931); assay: Inhibition of Src in human K562 cells assessed as decrease of AKT expression after 48 hrs by Western blot analysis; type: cell-based; procedure, shortened: as §2
[8] = target: T1, Dual specificity mitogen-activated protein kinase kinase; MEK1/2 (Homo sapiens); assay: Inhibition of MEK in human K562 cells assessed as decrease of ERK expression after 48 hrs by Western blot analysis; type: cell-based; procedure, shortened: as §2
[9] = target: T1, Dual specificity mitogen-activated protein kinase kinase; MEK1/2 (Homo sapiens); assay: Inhibition of MEK in human K562 cells assessed as decrease of AKT expression after 48 hrs by Western blot analysis; type: cell-based; procedure, shortened: as §2
[10] = test system: K562; assay: Inhibition of PI3K in human K562 cells assessed as decrease of ERK expression after 48 hrs by Western blot analysis; type: cell-based; procedure, shortened: as §2
[11] = test system: K562; assay: Inhibition of PI3K in human K562 cells assessed as decrease of AKT expression after 48 hrs by Western blot analysis; type: cell-based; procedure, shortened: as §2
[12] = test system: Calf thymus DNA; assay: Binding affinity to calf thymus DNA at 10 uM by UV-vis spectrophotometric titration analysis; type: nucleic-acid assay; conditions: Bos taurus
[13] = test system: K562; assay: Induction of apoptosis in human K562 cells after 48 hrs by annexin V-FITC staining; type: functional, cell-based
[14] = test system: K562; assay: Induction of apoptosis in human K562 cells assessed as live cells at 0.5 uM after 48 hrs by annexin V-FITC staining (reference value: 96.49%); type: functional
[15] = test system: K562; assay: Induction of apoptosis in human K562 cells assessed as necrotic cells at 0.5 uM after 48 hrs by annexin V-FITC staining (reference value: 0.15%); type: functional
[16] = test system: K562; assay: Induction of apoptosis in human K562 cells assessed as late stage apoptotic cells at 0.5 uM after 48 hrs by annexin V-FITC staining (reference value: 0.23%); type: functional
[17] = test system: K562; assay: Induction of apoptosis in human K562 cells assessed as early stage apoptotic cells at 0.5 uM after 48 hrs by annexin V-FITC staining (reference value: 3.14%); type: functional
[18] = test system: K562; assay: Induction of apoptosis in human K562 cells assessed as live cells at 5 uM after 48 hrs by annexin V-FITC staining (reference value: 96.49%); type: functional
[19] = test system: K562; assay: Induction of apoptosis in human K562 cells assessed as necrotic cells at 5 uM after 48 hrs by annexin V-FITC staining (reference value: 0.15%); type: functional
[20] = test system: K562; assay: Induction of apoptosis in human K562 cells assessed as late stage apoptotic cells at 5 uM after 48 hrs by annexin V-FITC staining (reference value: 0.23%); type: functional
[21] = test system: K562; assay: Induction of apoptosis in human K562 cells assessed as early stage apoptotic cells at 5 uM after 48 hrs by annexin V-FITC staining (reference value: 3.14%); type: functional
[22] = test system: K562; assay: Induction of apoptosis in human K562 cells assessed as live cells at 10 uM after 48 hrs by annexin V-FITC staining (reference value: 96.49%); type: functional
[23] = test system: K562; assay: Induction of apoptosis in human K562 cells assessed as necrotic cells at 10 uM after 48 hrs by annexin V-FITC staining (reference value: 0.15%); type: functional
[24] = test system: K562; assay: Induction of apoptosis in human K562 cells assessed as late stage apoptotic cells at 10 uM after 48 hrs by annexin V-FITC staining (reference value: 0.23%); type: functional
[25] = test system: K562; assay: Induction of apoptosis in human K562 cells assessed as early stage apoptotic cells at 10 uM after 48 hrs by annexin V-FITC staining (reference value: 3.14%); type: functional
[26] = test system: K562; assay: Induction of apoptosis in human K562 cells assessed as early cleavage of caspase-3 at 10 uM after 48 hrs by Western blot analysis; type: functional, cell-based
Procedure, shortened: (§3)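 K562 cells treated 48 h at 37 °C. Lysed on ice 30 min (HEPES pH 7.9, KCl, EDTA, 0.1% NP-40, Na3VO4, NaF, protease inhibitors), then cleared at 12000 g, 4 °C. Protein measured by Bradford and equal amounts run on SDS–PAGE. Transferred to PVDF and immunoblotted for cleaved caspase-3, cleaved caspase-7 and cleaved PARP.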

[27] = test system: K562; assay: Induction of apoptosis in human K562 cells assessed as early cleavage of caspase-7 at 10 uM after 48 hrs by Western blot analysis; type: functional, cell-based; procedure, shortened: as §3
[28] = test system: K562; assay: Induction of apoptosis in human K562 cells assessed as early cleavage of PARP at 10 uM after 48 hrs by Western blot analysis; type: functional, cell-based; procedure, shortened: as §3

`CCc1ccc(NC(=O)Nc2ccc(Nc3c4ccccc4nc4cc([N+](=O)[O-])ccc34)cc2)cc1` showed an IC50 [1] of 1.86 µM and an IC50 [2] of 14.8 µM.

For `O=C(Nc1ccc(Nc2c3ccccc3nc3cc([N+](=O)[O-])ccc23)cc1)Nc1cccc(Cl)c1`, the IC50 [1] was 13.9 µM and the IC50 [2] was > 25 µM.

`O=C(Nc1ccc(Nc2c3ccccc3nc3cc([N+](=O)[O-])ccc23)cc1)Nc1cccc(C(F)(F)F)c1` was tested, and the IC50 [1] was 1.2 µM and the IC50 [2] was > 25 µM.

`CCc1cccc(NC(=O)Nc2ccc(Nc3c4ccccc4nc4cc([N+](=O)[O-])ccc34)cc2)c1` gave an IC50 [1] of 8.92 µM and an IC50 [2] of 22.7 µM.

With `CCCc1ccc(NC(=O)Nc2ccc(Nc3c4ccccc4nc4cc([N+](=O)[O-])ccc34)cc2)cc1` the IC50 [1] was 1.56 µM and the IC50 [2] was 14.4 µM.

In the case of `COc1ccc2nc3cc(Cl)ccc3c(Nc3ccccc3OC)c2c1`, the IC50 [1] is reported as 5.8 µM and the IC50 [2] is reported as > 50 µM.

`CCCCc1ccc(NC(=O)Nc2ccc(Nc3c4ccccc4nc4cc([N+](=O)[O-])ccc34)cc2)cc1` gave an IC50 [1] of 1.23 µM and an IC50 [2] of 14 µM.

`COc1ccc2nc3cc(Cl)ccc3c(Nc3ccc(NC(=O)Nc4ccccc4)cc3)c2c1` gave an IC50 [1] of 3.42 µM and an IC50 [2] of 9.56 µM.

`COc1ccccc1NC(=O)Nc1ccc(Nc2c3ccccc3nc3cc([N+](=O)[O-])ccc23)cc1` gave an IC50 [1] of 4.51 µM and an IC50 [2] of 19.4 µM.

`COc1ccc(NC(=O)Nc2ccc(Nc3c4ccccc4nc4cc([N+](=O)[O-])ccc34)cc2)cc1` was tested, and the IC50 [1] was 7.68 µM and the IC50 [2] was > 25 µM.

Work on `O=C(Nc1ccccc1)Nc1ccc(Nc2c3ccccc3nc3cc([N+](=O)[O-])ccc23)cc1` yielded an IC50 [1] of 3.3 µM and an IC50 [2] of 19.8 µM.

`COc1cccc2c(Nc3ccc(NC(=O)Nc4cccc(C(F)(F)F)c4)cc3)c3ccccc3nc12` gave an IC50 [1] of 1.93 µM and an IC50 [2] of 13.1 µM.

For `COc1cccc(NC(=O)Nc2ccc(Nc3c4ccccc4nc4cc([N+](=O)[O-])ccc34)cc2)c1`, the IC50 [1] was 4.55 µM and the IC50 [2] was 22.3 µM.

In the case of `COc1ccc2nc3cc([N+](=O)[O-])ccc3c(Nc3ccc(NC(=O)Nc4ccccc4)cc3)c2c1`, the IC50 [1] is reported as 3.79 µM and the IC50 [2] is reported as > 25 µM.

In the case of `O=C(Nc1ccc(Nc2c3ccccc3nc3cc([N+](=O)[O-])ccc23)cc1)Nc1cccc(F)c1`, the IC50 [1] is reported as 11.1 µM and the IC50 [2] is reported as > 25 µM.

`COc1cccc2c(Nc3ccc(NC(=O)Nc4ccccc4)cc3)c3ccc([N+](=O)[O-])cc3nc12` was tested, and the IC50 [1] was 2.58 µM and the IC50 [2] was 17.6 µM.

`Cc1cccc(NC(=O)Nc2ccc(Nc3c4ccccc4nc4cc([N+](=O)[O-])ccc34)cc2)c1` was tested, and the IC50 [1] was 11.6 µM and the IC50 [2] was > 25 µM.

In the case of `Cc1ccc(NC(=O)c2ccc(CN3CCN(C)CC3)cc2)cc1Nc1nccc(-c2cccnc2)n1` [IMATINIB], the IC50 [1] is reported as 0.53 µM and the IC50 [2] is reported as > 25 µM.

`COc1cccc2c(Nc3ccc(NC(=O)Nc4ccccc4)cc3)c3ccccc3nc12` gave an IC50 [1] of 0.49 µM and an IC50 [2] of 6.12 µM.

`COc1ccc2c(Nc3ccc(NC(=O)Nc4ccccc4)cc3)c3ccccc3nc2c1` was tested, and the inhibition [3] was 59.7%, the inhibition [4] was 43.2% and the inhibition [5] was 44.4%. For the same compound, the inhibition [6] was “Dose-dependent effect”, the inhibition [7] was “Dose-dependent effect” and the inhibition [8] was “Dose-dependent effect”. The inhibition [9] was “Dose-dependent effect”, the inhibition [10] was “Dose-dependent effect” and the inhibition [11] was “Dose-dependent effect”. The Activity [12] was 0.083 M⁻¹, the Activity [13] was “Dose-dependent effect” and the Activity [14] was 96.6%. It also gave an Activity [15] of 0.15%, an Activity [16] of 0.1% and an Activity [17] of 6.13%. It also gave an Activity [18] of 85.42%, an Activity [19] of 0.3% and an Activity [20] of 0.23%. The Activity [21] was 14.05%, the Activity [22] was 37.83% and the Activity [23] was 0.73%. For the same compound, the Activity [24] was 6.45%, the Activity [25] was 54.98% and the IC50 [1] was 4.08 µM. For the same compound, the IC50 [2] was 9.41 µM, the Activity [26] was “Active” and the Activity [27] was “Active”. The Activity [28] was “Active”.
